# In the library only some 8.4% were active in any assay of this set; here they are far more common.
# PostGolgi yeast = phenotypic screen on post-Golgi transport, primary screen | AID 739, 2007 | inhibition, % at 10 µM | 98,000 compounds, 0.9% hits | post-Golgi transport phenotypic cell assay;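 further: yeast cells grown in 1536-well plates; yeast grown about 18 h at 30C before absorbance read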
# Ecoli tolC = growth inhibitors of E. coli tolC mutant, primary screen, strain BW25113 ΔtolC::kan, 384-well | growth inhibition, % at 10 µM (by protocol) | 65,000 compounds, 2.2% hits | OD615;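 active means growth inhibition at or above a cutoff equal to the mean over every tested compound plus 3 SD, cut at about 60% in these data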;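 further: growth measured after 20 h incubation at 37 °C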
#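 Test system: tolC-deleted E. coli BW25113 | Medium: LB with kanamycin 50 µg/mL | Compound dosing: Single concentration, 10 µM final per compound | Schedule: 37 °C, 20 h exposure | Measured by: OD at 615 nm | Evaluation: Percent growth inhibition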
# E coli WT exp = growth inhibitors of wild-type E. coli, primary screen, strain BW25113, expanded library, OD600; OD600 absorbance; growth inhibition, % at 100 µM; 98,000 compounds, 0.15% hits;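 active means growth inhibition above about 50% at one test dose, limit read from the data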;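 further: growth measured after 20 h incubation at 37 °C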
# PostGolgi ctrl = growth inhibition of yeast control strain, primary screen, counter-screen for post-Golgi transport modulator project | 98,000 compounds, 5% hits | inhibition, % at 10 µM | efflux-deficient yeast background strain, growth absorbance A615, 16 h
# Cav3 T inh = Cav3.2 calcium influx blockers – cell-based, Fluo-4 calcium fluorescence, FDSS, MLSMR library, primary screen. Voltage-dependent T-type calcium channel subunit alpha-1H (Homo sapiens), O95180. Cav3.2-expressing cells; active compounds read low. B-score at 10 µM. 100,000 compounds, 4% hits. AID 449739, 2010;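 active means single-dose well whose peak fluorescence ratio is a statistical outlier from its plate by either plate-standardised score or position-corrected B-score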
# Target sequence (O95180 whole entry, looked up): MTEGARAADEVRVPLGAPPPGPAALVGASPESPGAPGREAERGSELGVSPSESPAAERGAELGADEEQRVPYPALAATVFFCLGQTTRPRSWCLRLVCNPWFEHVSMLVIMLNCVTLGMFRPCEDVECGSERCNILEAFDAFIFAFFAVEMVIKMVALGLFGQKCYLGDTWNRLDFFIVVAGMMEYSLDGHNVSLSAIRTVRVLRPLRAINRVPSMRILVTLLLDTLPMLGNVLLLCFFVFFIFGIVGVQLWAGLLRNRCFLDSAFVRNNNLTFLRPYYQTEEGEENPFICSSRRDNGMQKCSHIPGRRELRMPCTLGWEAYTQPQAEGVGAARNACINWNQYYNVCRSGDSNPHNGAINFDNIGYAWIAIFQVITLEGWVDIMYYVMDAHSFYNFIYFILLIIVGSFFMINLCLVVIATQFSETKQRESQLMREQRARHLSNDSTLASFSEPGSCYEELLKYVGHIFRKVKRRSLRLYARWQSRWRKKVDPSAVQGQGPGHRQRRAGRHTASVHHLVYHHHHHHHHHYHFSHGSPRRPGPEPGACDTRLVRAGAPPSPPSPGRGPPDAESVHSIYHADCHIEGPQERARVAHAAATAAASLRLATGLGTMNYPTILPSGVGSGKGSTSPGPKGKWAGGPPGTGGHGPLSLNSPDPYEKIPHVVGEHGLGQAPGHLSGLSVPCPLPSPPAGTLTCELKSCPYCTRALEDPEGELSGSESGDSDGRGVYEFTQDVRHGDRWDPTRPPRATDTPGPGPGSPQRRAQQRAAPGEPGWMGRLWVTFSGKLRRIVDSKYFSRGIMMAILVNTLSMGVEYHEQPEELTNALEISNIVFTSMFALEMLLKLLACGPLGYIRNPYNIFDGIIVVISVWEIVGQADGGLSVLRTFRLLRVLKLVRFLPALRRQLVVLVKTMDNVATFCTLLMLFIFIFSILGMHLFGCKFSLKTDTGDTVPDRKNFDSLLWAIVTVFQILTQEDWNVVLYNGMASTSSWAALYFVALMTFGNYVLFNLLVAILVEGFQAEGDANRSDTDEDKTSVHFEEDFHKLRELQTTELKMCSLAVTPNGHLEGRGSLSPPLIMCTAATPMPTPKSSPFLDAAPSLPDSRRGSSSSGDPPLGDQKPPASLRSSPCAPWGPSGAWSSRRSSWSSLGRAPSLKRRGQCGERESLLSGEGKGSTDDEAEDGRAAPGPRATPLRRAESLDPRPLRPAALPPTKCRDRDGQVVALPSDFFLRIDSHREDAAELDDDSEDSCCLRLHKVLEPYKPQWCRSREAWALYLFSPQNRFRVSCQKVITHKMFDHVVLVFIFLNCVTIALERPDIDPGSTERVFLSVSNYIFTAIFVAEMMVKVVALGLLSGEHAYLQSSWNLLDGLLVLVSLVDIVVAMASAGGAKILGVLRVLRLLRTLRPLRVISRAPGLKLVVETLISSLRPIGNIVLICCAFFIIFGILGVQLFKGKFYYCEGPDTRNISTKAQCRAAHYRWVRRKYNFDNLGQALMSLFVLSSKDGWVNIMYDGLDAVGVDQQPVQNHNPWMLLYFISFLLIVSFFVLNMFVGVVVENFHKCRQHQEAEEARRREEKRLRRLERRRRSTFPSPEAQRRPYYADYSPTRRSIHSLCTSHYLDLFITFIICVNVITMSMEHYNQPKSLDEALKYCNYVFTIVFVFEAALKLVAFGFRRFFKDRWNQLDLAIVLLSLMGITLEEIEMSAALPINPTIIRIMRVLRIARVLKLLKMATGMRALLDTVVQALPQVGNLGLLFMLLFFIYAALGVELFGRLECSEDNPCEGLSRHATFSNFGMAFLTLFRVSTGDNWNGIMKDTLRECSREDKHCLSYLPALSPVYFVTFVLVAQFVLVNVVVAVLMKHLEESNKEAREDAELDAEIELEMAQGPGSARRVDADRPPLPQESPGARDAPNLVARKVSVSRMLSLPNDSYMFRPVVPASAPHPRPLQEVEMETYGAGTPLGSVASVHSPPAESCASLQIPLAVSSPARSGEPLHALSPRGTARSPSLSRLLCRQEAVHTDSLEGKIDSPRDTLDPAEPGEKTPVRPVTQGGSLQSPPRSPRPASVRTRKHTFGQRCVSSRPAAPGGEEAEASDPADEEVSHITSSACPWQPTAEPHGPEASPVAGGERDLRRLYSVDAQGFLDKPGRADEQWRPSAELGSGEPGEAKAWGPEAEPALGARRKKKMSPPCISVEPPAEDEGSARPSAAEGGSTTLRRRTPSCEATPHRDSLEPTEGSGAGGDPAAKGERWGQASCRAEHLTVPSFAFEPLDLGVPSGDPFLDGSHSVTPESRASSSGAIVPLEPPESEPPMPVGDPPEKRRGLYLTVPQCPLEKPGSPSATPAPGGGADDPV
# A number is an active result; . = inactive; / = no result shown. Unless noted, no stated cut-off is given here; in the data, active means inhibition above about 30%; inactive means the rest.
SMILES,PostGolgi yeast,Ecoli tolC,E coli WT exp,PostGolgi ctrl,Cav3 T inh
COc1ccc(-c2nnc(SCc3cc(C)cc(C)c3)o2)cc1,.,69,.,.,/
CCCc1noc2c1/C(=N\O)CC(CC(C)SCC)C2 (configuration not stated),.,.,.,.,.
COc1cc(/C=C/C(=O)N2CCN(CC(O)COc3ccccc3)CC2)cc(OC)c1OC (configuration not stated),.,/,.,.,.
O=C(O)CCNS(=O)(=O)c1ccc(Oc2ccccc2)cc1,.,.,.,.,.
Cc1cc(SCC(=O)N2CCC(c3noc4ccc(F)cc34)CC2)nc2ccccc12,.,.,.,34,-5
O=c1c2ccccc2nc(-c2ccc(Cl)c(Cl)c2)n1O,.,/,.,.,-4.3
N[C@@H](CO)c1nnc([C@H](CCC(=O)O)NC(=O)C2CCNCC2)o1,/,/,/,/,.
CCN(CC)CCCN1C(=O)C(=O)/C(=C(/O)c2ccccc2)C1c1ccccn1 (configuration not stated),/,.,/,/,/
O=C1C(=O)c2c(C(=O)c3ccccc3)coc2-c2ccccc21,58.6,/,.,45.0,.
O=C(c1cnn2c(C(F)(F)F)cc(-c3cccs3)nc12)N1CCN(C(c2ccccc2)c2ccccc2)CC1,/,/,/,/,-4.2
CCn1c(N2CCN(C(=S)NCCc3ccccc3)CC2)nc2ccccc21,.,/,.,31,.
COc1ccccc1C(=O)NC(C)C(c1cccs1)N1CCOCC1 (configuration not stated),.,.,.,.,.
Cc1cccc(-n2nnc(C(=O)Nc3ccc(F)cc3)c2N)c1,.,.,.,.,.
CSc1ccc(-c2nnn(Cc3ccc(C)cc3)n2)cc1,.,.,.,.,.
CCC1S/C(=C(\C#N)C(=O)NCc2ccco2)N(c2ccc(F)cc2)C1=O (configuration not stated),.,.,.,.,.
COc1ccc2cc3cc(C(=O)NCCN4CCN(c5ccccc5F)CC4)oc3nc2c1,.,.,.,81,.
O=C(CSc1nnc(C2CC2)n1-c1ccccc1)Nc1ccc(N2CCOCC2)cc1,.,/,.,.,.
C=CCCCCCCCCc1nc(=S)[nH][nH]1,.,/,.,67,-5.2
N#Cc1ccc(OCc2nnc(SCC(=O)N3CCCc4ccccc43)n2-c2ccccc2)cc1,.,.,.,.,-7.4
CCOC(=O)c1c(C)nc2c(c1-c1cc(OC)ccc1OC)C(=O)c1ccccc1-2,.,/,.,.,.
Brc1ccccc1-c1nnc(CSc2nnc3sc4ccccc4n23)o1,.,.,.,.,.
CCCOc1ccc2c(=O)c(-c3cc(C(=O)OC)oc3C)c(C)oc2c1,.,/,.,.,.
COC(=O)N1CC(=O)N(OC)C1c1ccc(Cl)cc1Cl (configuration not stated),.,.,.,.,.
CCCCCCn1c(N2CCC(C(N)=O)CC2)nc2c1c(=O)n(C)c(=O)n2C,.,.,.,.,.
O=C(OCn1nnc2ccccc2c1=O)c1cc2ccccc2o1,/,.,/,/,.
SMILES,PostGolgi yeast,Ecoli tolC,E coli WT exp,PostGolgi ctrl,Cav3 T inh
CCn1nc(C(=O)Nc2cccc3ccccc23)c(Cl)c1Cl,.,/,.,.,-5.7
O=C(Nc1ccc(N2CCN(C(=O)c3ccc(Cl)cc3)CC2)cc1)c1cc2ccccc2o1,.,/,.,.,.
O=C(CSc1ccc(Cl)cc1)N1CCC(c2nc3ccccc3s2)CC1,.,/,.,41,.
Cc1cccc(OCc2nc(C#N)c(NCc3ccc4c(c3)OCO4)o2)c1,.,79,.,.,-6.8
Cn1c(N2CCOCC2)nc(-c2ccccc2)c1-c1ccccc1,.,.,.,.,.
CC(C)CCNC(=O)C1CCN(C(=O)N(C)C)CC1,.,.,.,.,.
CCOC(=O)c1cccc(N2C(=O)C3C(C2=O)C2C=CC3C23CC3)c1 (configuration not stated),.,/,.,.,.
COC(=O)C1=C(N)c2ccccc2C1(C#N)c1ccccc1 (configuration not stated),.,/,.,.,-9
CCCCCCOC(=O)C(C#N)c1nc2ccccc2nc1N1CCCCC1 (configuration not stated),.,.,.,.,-5.3
O=c1cc(-c2c(F)c(F)c(F)c(F)c2F)oc2c(F)c(F)c(F)c(F)c12,54,.,.,64,.
CCSc1oc(-c2ccco2)nc1S(=O)(=O)c1ccccc1,.,.,.,.,.
CC1CCN(S(=O)(=O)c2ccc(F)c(C(=O)O)c2)CC1,.,.,.,.,.
Cc1ccc(NS(=O)(=O)c2ccc(NC(=O)[C@@H]3CCCC[C@@H]3C(=O)O)cc2)c(C)c1,.,/,.,.,.
COc1ccc(S(=O)(=O)C(C#N)c2nc3ccccc3nc2N2CCCCC2)cc1 (configuration not stated),.,.,.,.,-4.8
CCOC(=O)N1CCN(c2cc(=O)n(-c3ccc(Br)cc3)c(=O)[nH]2)CC1,.,/,.,.,.
CCOc1cnc(-c2ccc(Cl)cc2)o1,.,/,.,.,.
O=C(NCC(=O)N(c1cccnc1)C(C(=O)NCc1ccco1)c1ccccc1)c1ccco1 (configuration not stated),39,.,.,.,/
CCOC(=O)N1CCN(c2c(NCc3ccccn3)c(=O)c2=O)CC1,.,.,.,31.1,.
COc1ccc(-c2cc(C(=O)N/N=C/c3sccc3C)c3ccccc3n2)c(OC)c1,.,/,.,.,.
Cc1cc(NCCC(C)C)n2nc(C)c(-c3ccccc3)c2n1,.,/,.,52.6,.
CCOC(=O)c1cc2sccc2n1CC(=O)N1CCCc2ccccc21,.,100,.,.,-3.8
CCC(C)C(NC(=O)[C@@H](NC(=O)c1ccccc1F)C(C)C)C(=O)OC (some centres not stated),.,/,.,.,.
COC(=O)c1ccc2c(c1)NC(=O)C(N1CCOCC1)S2 (configuration not stated),.,.,.,.,.
Cc1occc1-c1nnc(SCC(=O)N2CCc3ccccc32)o1,.,.,.,.,.
CCOc1ccccc1CNC(=O)CCN1C(=O)COc2ccccc21,.,.,.,44,.
SMILES,PostGolgi yeast,Ecoli tolC,E coli WT exp,PostGolgi ctrl,Cav3 T inh
CCCS(=O)(=O)C(=C(Nc1ccccc1)Nc1ccccc1)S(=O)(=O)CCC,.,/,.,.,.
CCSc1oc(-c2ccccc2)nc1S(=O)(=O)c1ccccc1,.,69,.,.,.
Cc1cc(C(=O)N2CCN(CCc3ccccc3)CC2)no1,.,.,.,.,.
CC(C)OCCCN1C(=O)c2[nH]nc(-c3ccccc3O)c2C1c1cccc(Cl)c1 (configuration not stated),.,.,.,.,.
CCCCn1c(=O)c(-[n+]2ccccc2)c([O-])c2ccccc21,.,/,.,.,.
O=S(=O)(NC1CCCC1)c1cccc(S(=O)(=O)N2CCC(n3nnc4ccccc43)CC2)c1,.,.,.,.,/
N=c1c2c(-c3ccccc3)c(-c3ccccc3)n(Cc3ccco3)c2ncn1Cc1ccccc1,75.3,/,.,33.7,-11.7
Cc1cc(C)n(Cc2ccc(Cl)cc2Cl)c(=O)c1S(=O)(=O)c1ccccc1,.,/,.,.,-4.3
COc1ccc(CNC(=O)CSCc2cnn(-c3ccccc3)c2-n2cccc2)cc1,.,/,.,.,-7
CC(C)c1ccc(Nc2nc(NCc3ccco3)nc(N3CCOCC3)n2)cc1,.,66,.,.,.
COc1ccc(-c2nnc(CSc3nc4ccccc4c(=O)n3C)o2)cc1OC,32,.,.,.,.

# High-throughput results: PubChem, several laboratories
